A selection: hits, their analogues and other compounds. The true share with any hit is near 3.9%.
ABCB6 inh 2 – human ABCB6 transporter inhibition; fluorescence ratio to DMSO, % at 10 µM; AID 602162; 360,000 compounds, 0.19% hits; K562-ABCB6 porphyrin accumulation, flow cytometry, 1 h; active compounds read low; Q9NP58;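 active = fluorescence ratio to DMSO below 75%, the collection mean minus 3 SD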;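 also: signal is porphyrin accumulated inside mitochondria; 100% equals median channel fluorescence of DMSO control wells; lower ratio means ABCB6 inhibition with less porphyrin fluorescence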
Target sequence (Q9NP58 whole entry, looked up): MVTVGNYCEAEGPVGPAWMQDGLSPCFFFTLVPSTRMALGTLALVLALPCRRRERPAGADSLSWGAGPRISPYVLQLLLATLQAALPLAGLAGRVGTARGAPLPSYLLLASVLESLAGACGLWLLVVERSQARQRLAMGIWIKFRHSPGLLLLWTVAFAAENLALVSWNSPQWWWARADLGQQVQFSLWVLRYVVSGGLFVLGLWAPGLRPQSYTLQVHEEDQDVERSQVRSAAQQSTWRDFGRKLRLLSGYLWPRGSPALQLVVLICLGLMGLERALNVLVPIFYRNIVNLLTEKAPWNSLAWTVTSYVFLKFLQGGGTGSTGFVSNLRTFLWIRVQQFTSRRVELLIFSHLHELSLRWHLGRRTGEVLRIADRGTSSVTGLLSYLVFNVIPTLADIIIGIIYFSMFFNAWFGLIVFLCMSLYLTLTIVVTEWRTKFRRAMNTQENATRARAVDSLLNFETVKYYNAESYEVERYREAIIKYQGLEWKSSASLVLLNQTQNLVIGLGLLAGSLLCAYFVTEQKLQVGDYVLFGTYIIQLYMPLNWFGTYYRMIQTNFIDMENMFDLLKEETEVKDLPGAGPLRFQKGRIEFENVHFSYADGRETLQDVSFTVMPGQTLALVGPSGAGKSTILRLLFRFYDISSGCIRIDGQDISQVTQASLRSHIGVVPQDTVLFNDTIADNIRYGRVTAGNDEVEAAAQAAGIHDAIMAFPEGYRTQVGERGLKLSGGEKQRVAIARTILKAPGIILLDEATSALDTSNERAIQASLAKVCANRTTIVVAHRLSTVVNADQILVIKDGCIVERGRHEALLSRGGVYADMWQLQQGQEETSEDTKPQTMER
GAA850 FXN act – increases GAA850 frataxin promoter reporter activity; HEK293 lucGAA850 FXN promoter luciferase reporter, 24 h; percent of 10 µM SAHA response; activation, % at 6 µM; 360,000 compounds, 0.56% hits; AID 540364;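 active = activation above the average of all compounds screened plus 3 SD, cutoff fixed separately per campaign, cut at about 7.5% in these data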;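 also: 0% = DMSO wells and 100% = 10 µM SAHA wells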
SR-BI HDL uptake – inhibitors of mouse SR-BI mediated HDL lipid uptake. Q61009. ldlA[mSR-BI] CHO cells, DiI-HDL uptake fluorescence, 3 h. inhibition, % at 12.5 µM. 320,000 compounds, 0.96% hits. AID 488896;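 active = mean replicate inhibition of at least 70% and a set share of replicates each scoring 70 or more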;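 also: 0% = median of neutral control wells and 100% = median of positive control wells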
AHR act – activators of human aryl hydrocarbon receptor | AHR-responsive luciferase reporter cells, luminescence | activation, % at 5 µM | 320,000 compounds, 2.5% hits; in the data active = activation above about 47%;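 also: 0% = vehicle wells and 100% = reference agonist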
HIF activator – HIF pathway transcriptional activation; U2OS HRE-luciferase reporter, luminescence; normalized: DMSO 0%, desferrioxamine 100%; activation, % at 7.5 µM (by protocol); 300,000 compounds, 0.32% hits; AID 1910;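 active = mean activation of at least 10% of the iron chelator positive control signal, with at least half of replicates also reaching 10%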
SR-BI DiI-HDL act – enhances SR-BI lipid uptake from DiI-HDL. 320,000 compounds, 0.096% hits. CHO ldlA[mSR-BI] cells, DiI-HDL uptake fluorescence, 3 h; 100 = double the neutral-control signal. AID 504775. activation, % at 12.5 µM;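 active = mean replicate activation of at least 60% and every replicate at or above 60%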;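 also: 0% = median plate neutral-control signal and 100% = twice that signal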
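Material: SR-BI-overexpressing, LDLR-lacking CHO cells; schedule: compound exposure 3 h, 37 °C; reagent: DiI-labelled HDL at 10 µg/mL final; technique: bottom-read fluorescence, 550/595 nm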
An asterisk follows results filed as active; . = not tested or not shown.

SMILES | ABCB6 inh 2 | GAA850 FXN act | SR-BI HDL uptake | AHR act | HIF activator | SR-BI DiI-HDL act
CCOc1ccc(OCc2ccc(C(=O)NN)o2)cc1 | 98 | 3 | 19 | 22 | 1 | -19
COc1ccc(/C=N/Nc2cc(C)nc(-n3nc(C)cc3C)n2)c(OC)c1 | 91 | 1 | 79* | 41 | 8 | -79
COc1ccc(S(=O)(=O)Cc2ccc(C(=O)N3CCN(c4ccccn4)CC3)o2)cc1 | 98 | -3 | 9 | 18 | . | -9
CC(C)c1ccc(-c2nc3ccccc3s2)cc1 | 98 | -18 | . | 23 | -4 | .
COc1ccc(CCNC(=O)c2[nH]c(C)c(C(C)=O)c2C)cc1OC | 102 | -1 | 15 | 74* | -1 | -15
O=C(Nc1ccc(F)cc1)c1cc(-c2ccncc2)nc2c(Cl)cccc12 | 101 | 1 | 31 | 69* | -1 | -31
Cc1cc(C)cc(NC(=O)Nc2ccc3c(c2)N(C)C(=O)CS3)c1 | 97 | -2 | 50 | 71* | . | -50
O=C(c1cccc(Cl)c1)N1CCN(C2CCCCC2)CC1 | 101 | 1 | -6 | 4 | -32 | 6
CCOc1ncccc1C(=O)Nc1ccc(F)c(F)c1 | 92 | 3 | 45 | 60* | 2 | -45
COc1ccc(-c2csc(-c3[nH]cnc3N)n2)cc1 | 104 | -1 | -8 | 3 | -1 | 8
CCn1c2ccc(Cl)cc2c2nc3ccccc3nc21 | . | . | . | 53* | 0 | .
O=C(Nc1ccc(Cl)c(Cl)c1)Nc1cc(C(=O)NC2CC2)ccc1Cl | . | . | . | 74* | 0 | .
O=C1c2ccccc2C(=O)N1OS(=O)(=O)c1ccccc1 | . | . | . | 4 | . | .
CCOC(=O)c1[nH]c(COC(=O)C2CC(=O)N(Cc3ccccc3)C2)c(C(=O)OCC)c1C (centres undefined) | 83 | -1 | . | 0 | 0 | .
O=S(=O)(Nc1ccc(-c2nc3cccnc3s2)cc1)c1ccc(Cl)s1 | 101 | 2 | -6 | 69* | 2 | 6
N#CC(C(=O)Nc1ccccc1)=C1Nc2ccccc2N1 | 101 | -1 | 54 | 78* | 2 | -54
O=C(C[n+]1ccc(-c2cc(C(=O)Nc3cccc(C(F)(F)F)c3)c3ccccc3n2)cc1)c1cccc([N+](=O)[O-])c1 | 110 | -1 | 87* | 4 | -1 | -87
CCN(CC)C(=O)/C(=C/c1cn(S(=O)(=O)N(C)C)c2ccccc12)NC(=O)c1ccc(OC)cc1 | 96 | -3 | 88* | 1 | -1 | -88
c1ccc2c(c1)Nc1cc3ccccc3cc1S2 | 96 | 4 | 9 | 60* | 0 | -9
C/C(O)=C(/N=O)C(=O)Nc1ccccc1 | 98 | 1 | -16 | 9 | . | 16
CN(c1ccccc1)S(=O)(=O)c1cccc(NC(=O)c2ccc(=O)[nH]n2)c1 | 93 | 1 | -1 | 1 | . | 1
O=C(O)c1cc(-c2ccc(Cl)cc2)n(-c2ccccc2)n1 | 91 | 0 | -9 | 2 | 0 | 9
CCNC(=O)N(C)C[C@H]1N[C@@](CC)(C(=O)OC)[C@H]2C(=O)N(Cc3ccccc3)C(=O)[C@@H]12 | 106 | 0 | 3 | 0 | . | -3
C[C@@H]1CN([C@H](C)CO)C(=O)CCCn2nncc2CO[C@H]1CN(C)C(=O)Nc1ccc(N2CCN(C)CC2)cc1 | 102 | 1 | . | . | . | .
Cc1nn(-c2ccccc2)c2sc(C(=O)c3c(N)n(C)c(=O)n(C)c3=O)cc12 | 108 | -1 | 14 | 14 | 0 | -14
COC(=O)[C@@H]1C[C@H]2CC[C@H](O)C[C@H]2N1Cc1ccc(C)s1 | 107 | 1 | -60 | 2 | 1 | 60*
COC(=O)c1cc2c(ccn2-c2ccc(F)cc2)n1Cc1ccc(OC)cc1 | 114 | 3 | 68 | 16 | 1 | -68

Screens: PubChem, several laboratories
